Measured values from ChEMBL document CHEMBL4513216, “Probing the Open Global Health Chemical Diversity Library for Multistage-Active Starting Points for Next-Generation Antimalarials” (ACS Infect Dis, 2020).

Experiment: Toxicity liver stage against HepG2, at 10uM
Assay type: cell-based
Design: test concentration 10 uM, cell line HepG2-A16-CD81EGFP
Conditions: human, HepG2-A16-CD81EGFP cells; read-out: INHIBITION
In short: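 Uninfected HepG2-A16-CD81EGFP cells, 3 × 10^3 per well, 1536-well, plated on prespotted compound at 10 μM final, parasite-free screening media added to match infected plates; puromycin 10 μM positive, DMSO 0.5% negative; run in parallel with 48 h PbLuc assay at 37 °C, 5% CO2; viability by CellTiter-Glo luminescence, normalized to controls.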

CCC1CN(CC(=O)NCCN2CCCC2)c2ccccc2S1 (stereo unspecified)
cytotoxicity at 10 µM: -13.1%

CCOc1nn(CC)cc1-c1nnc(SCc2ccccn2)n1C
cytotoxicity at 10 µM: -2.95%

COc1ccc(F)cc1S(=O)(=O)N1CCN(CCn2ccnc2)CC1
cytotoxicity at 10 µM: -7.72%

Cn1cc(CN2CC3(CCN(Cc4ccsc4)C3)C2)cn1
cytotoxicity at 10 µM: -0.182%

CCS(=O)(=O)N1CC[C@H]2O[C@H](c3nc(C)no3)CC[C@H]21
cytotoxicity at 10 µM: 6.73%

CCCOC1Sc2nnc(C)n2N=C1c1ccccc1 (stereo unspecified)
cytotoxicity at 10 µM: 1.57%

CC(=O)N1CCCC1CCc1ccc(Cl)nn1 (stereo unspecified)
cytotoxicity at 10 µM: 3.39%

Cc1nc(CN2CCCC(c3cnccn3)C2)cs1 (stereo unspecified)
cytotoxicity at 10 µM: -4.18%

Cc1cccc(CNC(=O)CC2CCN(Cc3ccccn3)CC2)n1
cytotoxicity at 10 µM: 10.1%

Cn1nc(C2CC2)cc1C(=O)N1CCC(c2nnsc2S(C)(=O)=O)CC1
cytotoxicity at 10 µM: -0.81%

COc1ccc2c(c1)C(=O)NC1(CC2)CCN(Cc2ccccn2)C1 (stereo unspecified)
cytotoxicity at 10 µM: 4.51%

CN(C1CCCN(c2ccccn2)C1)S(=O)(=O)N1CCOCC1 (stereo unspecified)
cytotoxicity at 10 µM: 8.09%

CCN1CCCC1CNCc1cc2cc(OC)c(OC)cc2[nH]c1=O (stereo unspecified)
cytotoxicity at 10 µM: 2.63%

Cc1ccc(N2CCOC(C)(C(=O)N(C)C)C2)nn1 (stereo unspecified)
cytotoxicity at 10 µM: -4.43%

COc1ncc(CN(C)C2CCN(C(C)C)CC2)cn1
cytotoxicity at 10 µM: 5.15%

O=C(NCc1ccccn1)c1cnc(C2CCCN2)cn1 (stereo unspecified)
cytotoxicity at 10 µM: 3.62%

COc1ccccc1-c1ccccc1CC1(C(=O)O)CCNCC1
cytotoxicity at 10 µM: -0.782%

Cc1cc(C2CCCCN2C(=O)c2cccn2C)nc2nccn12 (stereo unspecified)
cytotoxicity at 10 µM: -17.6%

Cc1cc(C(N)=O)nc(C2(C)CCCN2Cc2cnn(C)c2)n1 (stereo unspecified)
cytotoxicity at 10 µM: -23.6%

CNc1cc(C2CCCN(Cc3ccccc3OCC(=O)O)C2)ccn1 (stereo unspecified)
cytotoxicity at 10 µM: -24.8%

CNCC(=O)N1CCCCC1c1nccc(C)n1 (stereo unspecified)
cytotoxicity at 10 µM: -15.4%

CC(=O)N1CCN(c2cc(CCNC(=O)C(C)C)nc(C3CC3)n2)CC1
cytotoxicity at 10 µM: -21.3%

O=C(c1ccc(=O)[nH]n1)N1CCCC1C1CCCC1 (stereo unspecified)
cytotoxicity at 10 µM: -7.09%

NC(=O)N1CCC(NCc2cc(C(F)(F)F)ccc2Cl)CC1
cytotoxicity at 10 µM: -0.651%

O=C(CCc1nnc(-c2ccccc2)o1)N1CCCC1c1ccccn1 (stereo unspecified)
cytotoxicity at 10 µM: -5.82%

CC1CS(=O)(=O)CCN1Cc1ccccc1OCC(F)(F)F (stereo unspecified)
cytotoxicity at 10 µM: -4.86%

CC(C)n1nc2c(cc1=O)CN(CC1CCCCO1)CC2 (stereo unspecified)
cytotoxicity at 10 µM: 14.5%

CCc1nnc(CN2CCc3ccc(S(N)(=O)=O)cc32)o1
cytotoxicity at 10 µM: 1.41%

COC(=O)c1ccoc1CN(C)CC(=O)NC1CCS(=O)(=O)C1 (stereo unspecified)
cytotoxicity at 10 µM: -14.2%

Cc1cc(S(=O)(=O)N2CCOCC2C#N)ccc1F (stereo unspecified)
cytotoxicity at 10 µM: 57.3%

Cc1noc(C)c1CCCNC(=O)Nc1cccc([S+](C)[O-])c1 (stereo unspecified)
cytotoxicity at 10 µM: -0.595%

CC(C)c1nc2cc(NC(=O)Cn3ccc(=O)[nH]c3=O)ccc2o1
cytotoxicity at 10 µM: 1.73%

O=C(NCCNc1ccccn1)NC1CCCC1
cytotoxicity at 10 µM: -5.81%

COCc1nc(C(=O)OCC2CCN(c3ccccc3)C2)cs1 (stereo unspecified)
cytotoxicity at 10 µM: -1.31%

CC(NC(=O)N1CCc2ccccc21)c1nncn1C (stereo unspecified)
cytotoxicity at 10 µM: -5.3%

COc1cc(C(C)NCc2c[nH]nc2C)ccc1OCCO (stereo unspecified)
cytotoxicity at 10 µM: -7.47%

Cc1cccc(OC(C)C(=O)NCC2(N(C)C)CCCC2)c1 (stereo unspecified)
cytotoxicity at 10 µM: -13.4%

COCC(NC(=O)c1ccoc1C)c1cccc(C(F)(F)F)c1 (stereo unspecified)
cytotoxicity at 10 µM: -5.95%

O=C(NCCN1CCOCC1)N(CCCO)C1CCCc2ccccc21 (stereo unspecified)
cytotoxicity at 10 µM: -9.69%

COc1ccc(CNC(=O)NC(C)(CO)C2CC2)c(C(F)(F)F)c1 (stereo unspecified)
cytotoxicity at 10 µM: 8.48%

O=C(NCCCOCc1ccco1)c1cccnc1N1CCOCC1
cytotoxicity at 10 µM: -8.5%

N#Cc1nccnc1N1CCC(c2nc(C(F)(F)F)c[nH]2)CC1
cytotoxicity at 10 µM: 4.25%

COCCCNC(=O)Nc1cccc2ncccc12
cytotoxicity at 10 µM: -4.84%

NC(=O)CCn1ccc(NC(=O)C2(c3ccc(F)cc3)CCC2)n1
cytotoxicity at 10 µM: -1.03%

CCn1c(C)cc(C(=O)NCc2ccc(CS(C)(=O)=O)cc2)c1C
cytotoxicity at 10 µM: -16.9%

Cc1cccc(C(=O)N2CCCC2c2c(C)n[nH]c2C)c1 (stereo unspecified)
cytotoxicity at 10 µM: 8.58%

CC(=O)NCCCSCCOc1cccc(C#N)c1
cytotoxicity at 10 µM: 11.4%

CCc1nnsc1C(=O)N1CCN(CC(O)CC)CC1 (stereo unspecified)
cytotoxicity at 10 µM: -6.06%

COc1c(C)cnc(CN(C)C(=O)c2cccc(NC(N)=O)c2)c1C
cytotoxicity at 10 µM: -8.94%

COc1cccc(F)c1C(C)NC(=O)NCc1cc(C(C)C)no1 (stereo unspecified)
cytotoxicity at 10 µM: 4.25%

CNS(=O)(=O)c1ccc(CNC(=O)N(C)CC(C)C)cc1
cytotoxicity at 10 µM: 1.08%

CNC(=O)c1ccc(S(=O)(=O)NCCc2ccccn2)cc1
cytotoxicity at 10 µM: -14.3%

c1ccc2sc(NCC3(N4CCOCC4)CCSC3)nc2c1 (stereo unspecified)
cytotoxicity at 10 µM: 0.375%

O=C(c1c(F)cc(Br)cc1F)N1CCc2cnccc21
cytotoxicity at 10 µM: -10.1%

CCc1noc(CN(CC(=O)N2CCCCC2)c2cccc(C)c2)n1
cytotoxicity at 10 µM: -6.61%

CCc1nc(CNc2ccc(F)c(F)c2)no1
cytotoxicity at 10 µM: 5.49%

O=C(NC1CC1)[C@@H]1CCO[C@@H]2CCN(Cc3ccco3)C[C@H]21
cytotoxicity at 10 µM: -86.6%

CC(C)Nc1ncnc2c1CCN(C(=O)CC1CCCC1)CC2
cytotoxicity at 10 µM: -81.5%

CC(=O)N1CC[C@H]2OCC[C@@H](C(=O)NCc3ccco3)[C@@H]2C1
cytotoxicity at 10 µM: -77.4%

CC(C)c1cc(C2CCCN2C(=O)CN2C(=O)OC(C)(C)C2=O)no1 (stereo unspecified)
cytotoxicity at 10 µM: -7.71%

Cc1cccc(CC(=O)N2CCCC(N(C)CCCN(C)C)C2)c1 (stereo unspecified)
cytotoxicity at 10 µM: -0.655%

COc1cc(CN2CCCC(Nc3cccc(F)c3)C2)cc(Cl)c1O (stereo unspecified)
cytotoxicity at 10 µM: -0.476%

CC(CO)CN(Cc1ccccc1)Cc1cnc2ccccc2n1 (stereo unspecified)
cytotoxicity at 10 µM: 6.6%

COc1cc(C)cc(C(C(=O)O)N(C)Cc2ccon2)c1OC (stereo unspecified)
cytotoxicity at 10 µM: -3.41%

COc1ccc(F)c(-c2nccn2CCN2CCCC2)c1
cytotoxicity at 10 µM: -11.8%

Cc1ccccc1N1CCN(C(=O)Cc2ccc3c(c2)OCO3)CC1=O
cytotoxicity at 10 µM: 6.17%

CCCc1nc(C(=O)N2CCN(S(=O)(=O)CC)CC2)cs1
cytotoxicity at 10 µM: -14.5%

CCN1C[C@@H](C(=O)O)[C@H](c2cccc(OC)c2)C1
cytotoxicity at 10 µM: -19%

COc1ncc(CN2CCC3(CCCN(CC4CCC4)C3)C2)cn1 (stereo unspecified)
cytotoxicity at 10 µM: -1.95%

c1cn(CCn2cnnc2)c(-c2cc3n(n2)CCCNC3)n1
cytotoxicity at 10 µM: -0.309%

CCC[C@H]1CN(C2CCOCC2)C[C@@H]1NC(=O)CCn1ccnc1C
cytotoxicity at 10 µM: 5.78%

CC(c1nccs1)N(C)C(=O)c1cc(CN(C)Cc2ccccc2)on1 (stereo unspecified)
cytotoxicity at 10 µM: 12.2%

Cc1nc2c(c(NCC(c3cccnc3)N3CCOCC3)n1)CCNC2 (stereo unspecified)
cytotoxicity at 10 µM: -11.1%

CSCCC1c2nc[nH]c2CCN1Cc1[nH]c2ccc(F)cc2c1C (stereo unspecified)
cytotoxicity at 10 µM: -5.65%

COCCN(Cc1ccccn1)C(=O)C1CCCCCN1C (stereo unspecified)
cytotoxicity at 10 µM: 6.32%

Cc1cc2[nH]cc(C(=O)N3CCCCC3c3ccc(F)cc3)c(=O)n2n1 (stereo unspecified)
cytotoxicity at 10 µM: 4.19%

CCc1cnc(N2CCCC(CCC(N)=O)C2)nc1 (stereo unspecified)
cytotoxicity at 10 µM: 2.25%

CCc1nnc(CN2CCC3(CC2)Nc2ccccc2NC3=O)o1
cytotoxicity at 10 µM: -6.96%

Cc1ccc2c(c1)OC(C)(C)CC2NC(=O)C1CCN(C)CC1 (stereo unspecified)
cytotoxicity at 10 µM: -1.71%

CN(Cc1ccc(-n2cncn2)cc1)Cc1ncc[nH]1
cytotoxicity at 10 µM: 4.67%

COCCN1CCC2(CCC1=O)CN(C1CCOCC1)CCN2C (stereo unspecified)
cytotoxicity at 10 µM: 0.0227%

CCN(Cc1noc(C)n1)C(=O)CC1C(=O)NCCN1CC(C)(C)C (stereo unspecified)
cytotoxicity at 10 µM: 2.78%

Cn1nccc1C(=O)N1CCC(n2cc(-c3ccsc3)nn2)CC1
cytotoxicity at 10 µM: -3.44%

O=C(c1ccsc1)N1C[C@@H](CN2CCCC2)[C@@H](CO)C1
cytotoxicity at 10 µM: 15.2%

COc1ccccc1OCc1cc(C(=O)N2CC=CC2C(C)C)n[nH]1 (stereo unspecified)
cytotoxicity at 10 µM: -2.72%

Cc1cccc(CN2CCc3c(nc(N4CCCCC4C)[nH]c3=O)C2)n1 (stereo unspecified)
cytotoxicity at 10 µM: -0.336%

Cc1cc(C(=O)N2CCCC(C)C2)ccc1NCc1nc(C(C)C)no1 (stereo unspecified)
cytotoxicity at 10 µM: -9.84%

CNC(=O)c1ccc(C(=O)N2CCCC(n3ccnc3)C2)cn1 (stereo unspecified)
cytotoxicity at 10 µM: -8.89%

CCCOCC(=O)NS(=O)(=O)c1ccc2c(c1)OCCO2
cytotoxicity at 10 µM: -6.46%

CSc1nccn1-c1cccc(C(=O)NCC(F)(F)F)c1
cytotoxicity at 10 µM: -0.312%

CCOC(=O)c1sc2ccsc2c1CNC(=O)C(C)OC (stereo unspecified)
cytotoxicity at 10 µM: -4.07%

Cc1noc(Cl)c1CC(=O)N1CCC(Nc2cccnn2)CC1
cytotoxicity at 10 µM: -4.72%

CCn1cc(NC(=O)C2CCN(Cc3noc(C4CC4)n3)CC2)cn1
cytotoxicity at 10 µM: -1.41%

CCc1noc(CN2CCCC(Cn3nc(C)nc3C)C2)n1 (stereo unspecified)
cytotoxicity at 10 µM: -6.31%

CCC(C)(C)NC(=O)CN(C)C(c1cccc(F)c1)c1ccccn1 (stereo unspecified)
cytotoxicity at 10 µM: -3.15%

CC(=O)NCCc1ccc(C(=O)N2CCCC2c2cnn(C)c2)cc1 (stereo unspecified)
cytotoxicity at 10 µM: -4.74%

CC(NC(=O)NCC1(N2CCCCC2)CCCCC1)c1nncn1C (stereo unspecified)
cytotoxicity at 10 µM: -9.78%

O=C(c1cnc(-c2cccs2)s1)N1CCCN2CCCC2C1 (stereo unspecified)
cytotoxicity at 10 µM: -13.9%

Cn1cc([C@@H]2CN(S(=O)(=O)c3ccccc3F)C[C@H]2N)c2ccncc21
cytotoxicity at 10 µM: 6.13%

CC(=O)NC1CCN(c2cnc(C3CCNCC3)cn2)CC1
cytotoxicity at 10 µM: 8%

CN(C)CCN(Cc1ccccn1)Cc1ccnn1C1CCCCO1 (stereo unspecified)
cytotoxicity at 10 µM: 1.6%

CN1CCC2(CC1)CN(C(=O)c1cnccn1)Cc1ccccc12
cytotoxicity at 10 µM: -82.2%

Cc1nc(CO[C@H]2CN(Cc3cccs3)[C@@H]3COC[C@H]23)cs1
cytotoxicity at 10 µM: -2.19%

CCc1nc2ccccc2c(=O)n1CC1(O)CCN(C(=O)C2CC2)CC1
cytotoxicity at 10 µM: -18.3%

Cc1cnc(N2CC[C@@H]3O[C@@H](COCC(=O)N(C)C)CC[C@@H]32)nc1
cytotoxicity at 10 µM: 0.0508%

CN1CCN(CCO)C(=O)C12CCN(Cc1ccsc1)CC2
cytotoxicity at 10 µM: 3.66%

CN1CCCc2cc(-c3cncn3CC(=O)NC(C)(C)C)ccc21
cytotoxicity at 10 µM: -28.9%

CCn1ncc2c1CN(C(=O)Cc1ccccn1)CC2COC (stereo unspecified)
cytotoxicity at 10 µM: -70.7%

Cc1oncc1C(=O)N1CC[C@H]2[C@@H]1CCC(=O)N2c1cccnc1
cytotoxicity at 10 µM: -76.3%

O=S(=O)(C1CC1)N1CC[C@]2(C[C@@H](Oc3ncccc3F)CO2)C1
cytotoxicity at 10 µM: -74.1%

Cc1cc(C(=O)N2C[C@@H]3CC[C@H]2CN(C)C3)ccc1Cl
cytotoxicity at 10 µM: -8.23%
